Test results: ChEMBL document CHEMBL3297719, “Hybrid dopamine uptake blocker-serotonin releaser ligands: a new twist on transporter-focused therapeutics” (ACS Med Chem Lett, 2014)
The source made the active and inactive calls. The rule behind the calls is not given here.

Legend:
[1] = target: T1, Sodium-dependent dopamine transporter (Rattus norvegicus, UniProt P23977); assay: Inhibition of DAT-mediated dopamine uptake in rat synaptosomes; format: subcellular, Brain
Procedure, shortened: (§1)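 Synaptosomes prepared from rat brain homogenate. Each compound was run in both the release assay and the uptake-inhibition assay to classify it as a releasing substrate or an uptake inhibitor. Dose-response curves were then completed only for the assigned activity. Values are means ± SD from N = 3 experiments, each performed in triplicate.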

[2] = target: 5-hydroxytryptamine receptor 2B (Homo sapiens) (UniProt P41595); assay: Agonist activity at human 5HT2C expressed in HEK293 cells at 10 uM by calcium mobilization assay; format: functional, cell-based
5-hydroxytryptamine receptor 2B (Homo sapiens), sequence (P41595 whole entry): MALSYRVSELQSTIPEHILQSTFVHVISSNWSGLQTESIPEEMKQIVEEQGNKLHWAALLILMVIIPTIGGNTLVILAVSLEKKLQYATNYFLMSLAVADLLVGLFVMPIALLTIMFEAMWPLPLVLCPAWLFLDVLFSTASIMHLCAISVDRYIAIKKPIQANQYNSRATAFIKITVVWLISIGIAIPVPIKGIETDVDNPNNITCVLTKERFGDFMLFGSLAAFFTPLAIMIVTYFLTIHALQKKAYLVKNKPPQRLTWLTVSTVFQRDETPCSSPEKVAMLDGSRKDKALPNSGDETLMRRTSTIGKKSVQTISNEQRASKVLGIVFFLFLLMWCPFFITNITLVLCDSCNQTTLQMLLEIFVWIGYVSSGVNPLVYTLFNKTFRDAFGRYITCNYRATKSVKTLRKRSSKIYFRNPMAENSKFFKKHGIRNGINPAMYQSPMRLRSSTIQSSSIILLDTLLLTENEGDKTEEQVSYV

[3] = target: 5-hydroxytryptamine receptor 2A (Homo sapiens) (UniProt P28223); assay: Agonist activity at human 5HT2A expressed in CHOK1 cells at 10 uM after 3 hrs by beta-arrestin recruitment assay; format: cell-based; settings: CHO-K1
5-hydroxytryptamine receptor 2A (Homo sapiens), sequence (P28223 whole entry): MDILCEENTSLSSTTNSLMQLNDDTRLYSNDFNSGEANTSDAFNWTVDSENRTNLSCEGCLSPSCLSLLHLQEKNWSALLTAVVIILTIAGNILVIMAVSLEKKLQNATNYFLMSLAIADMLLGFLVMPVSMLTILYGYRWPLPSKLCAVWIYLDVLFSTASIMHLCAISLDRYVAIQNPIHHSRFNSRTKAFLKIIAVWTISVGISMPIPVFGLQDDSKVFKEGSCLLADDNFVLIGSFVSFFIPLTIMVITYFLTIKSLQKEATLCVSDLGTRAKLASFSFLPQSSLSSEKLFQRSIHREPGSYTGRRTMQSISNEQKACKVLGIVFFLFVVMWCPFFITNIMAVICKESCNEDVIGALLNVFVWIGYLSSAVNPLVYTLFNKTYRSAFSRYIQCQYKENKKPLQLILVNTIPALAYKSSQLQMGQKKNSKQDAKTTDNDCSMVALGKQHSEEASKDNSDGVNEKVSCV

[4] = target: 5-hydroxytryptamine receptor 2B (Homo sapiens) (UniProt P41595); assay: Agonist activity at human 5HT2B expressed in HEK293 cells at 10 uM by calcium mobilization assay; format: functional, cell-based
[5] = target: T2, 5-hydroxytryptamine receptor 1A (Homo sapiens) (UniProt P08908); assay: Agonist activity at human 5HT1A expressed in CHO cells coexpressing Galpha16 at 10 uM by calcium mobilization assay; format: functional, cell-based
T2 sequence (whole entry): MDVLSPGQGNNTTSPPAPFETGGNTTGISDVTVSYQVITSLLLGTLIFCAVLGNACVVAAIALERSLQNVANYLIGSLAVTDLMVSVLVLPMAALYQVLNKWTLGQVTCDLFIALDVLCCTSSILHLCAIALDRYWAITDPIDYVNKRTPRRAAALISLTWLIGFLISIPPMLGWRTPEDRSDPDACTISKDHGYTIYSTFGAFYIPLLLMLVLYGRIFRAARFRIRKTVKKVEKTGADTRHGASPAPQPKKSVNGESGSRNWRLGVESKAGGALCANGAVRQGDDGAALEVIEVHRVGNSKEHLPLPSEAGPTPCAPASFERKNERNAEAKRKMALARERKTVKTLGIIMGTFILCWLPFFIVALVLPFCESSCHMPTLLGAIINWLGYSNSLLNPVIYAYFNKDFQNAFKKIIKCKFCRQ

[6] = target: Transporter (Rattus norvegicus) (UniProt Q63380); assay: Inhibition of NET-mediated norepinephrine uptake in rat synaptosomes; format: subcellular; settings: Brain; procedure, shortened: as §1
Transporter (Rattus norvegicus), sequence (Q63380 as listed by the source): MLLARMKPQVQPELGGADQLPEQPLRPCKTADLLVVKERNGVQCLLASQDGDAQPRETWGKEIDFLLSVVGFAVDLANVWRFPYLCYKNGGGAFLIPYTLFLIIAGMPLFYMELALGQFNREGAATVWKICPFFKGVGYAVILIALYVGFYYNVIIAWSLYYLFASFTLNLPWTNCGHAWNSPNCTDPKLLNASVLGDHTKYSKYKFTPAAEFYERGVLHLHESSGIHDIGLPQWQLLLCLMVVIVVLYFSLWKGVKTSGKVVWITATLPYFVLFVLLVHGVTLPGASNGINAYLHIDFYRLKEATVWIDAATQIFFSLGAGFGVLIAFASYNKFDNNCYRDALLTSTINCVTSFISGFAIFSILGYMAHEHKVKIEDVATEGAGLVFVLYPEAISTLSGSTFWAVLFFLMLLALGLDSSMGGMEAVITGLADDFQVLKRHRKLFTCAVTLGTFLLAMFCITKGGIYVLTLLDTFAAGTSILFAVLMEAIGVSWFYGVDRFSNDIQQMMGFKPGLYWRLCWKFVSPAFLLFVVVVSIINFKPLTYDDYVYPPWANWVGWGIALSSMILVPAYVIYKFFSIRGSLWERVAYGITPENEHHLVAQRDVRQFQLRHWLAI

[7] = target: T3, Sodium-dependent serotonin transporter (Rattus norvegicus, UniProt P31652); assay: Induction of SERT-mediated serotonin release in rat synaptosomes; format: subcellular, Brain; procedure, shortened: as §1
T3 sequence (P31652 whole entry): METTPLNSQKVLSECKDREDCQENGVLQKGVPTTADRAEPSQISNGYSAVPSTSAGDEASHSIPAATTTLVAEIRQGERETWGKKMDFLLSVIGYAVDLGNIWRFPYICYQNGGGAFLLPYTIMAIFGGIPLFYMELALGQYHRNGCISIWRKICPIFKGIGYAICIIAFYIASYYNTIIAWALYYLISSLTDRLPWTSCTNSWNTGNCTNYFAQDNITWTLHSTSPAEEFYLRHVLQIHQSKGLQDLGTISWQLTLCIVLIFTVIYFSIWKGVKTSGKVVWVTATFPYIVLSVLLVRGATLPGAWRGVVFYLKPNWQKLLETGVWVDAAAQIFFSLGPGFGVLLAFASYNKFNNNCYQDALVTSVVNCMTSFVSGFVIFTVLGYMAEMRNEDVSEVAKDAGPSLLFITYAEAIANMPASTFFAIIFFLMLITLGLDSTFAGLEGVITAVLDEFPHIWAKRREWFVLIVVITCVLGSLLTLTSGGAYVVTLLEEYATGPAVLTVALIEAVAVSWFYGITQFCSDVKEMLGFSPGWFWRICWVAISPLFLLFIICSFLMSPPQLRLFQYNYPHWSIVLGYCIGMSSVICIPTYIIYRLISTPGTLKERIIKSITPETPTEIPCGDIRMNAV

[8] = target: 5-hydroxytryptamine receptor 2A (Homo sapiens) (UniProt P28223); assay: Agonist activity at human 5HT2A expressed in HEK293 cells at 10 uM by calcium mobilization assay; format: functional, cell-based
[9] = target: Transporter (Rattus norvegicus) (UniProt Q63380); assay: Induction of NET-mediated norepinephrine release in rat synaptosomes; format: subcellular; settings: Brain; procedure, shortened: as §1
[10] = target: T1, Sodium-dependent dopamine transporter; assay: Induction of DAT-mediated dopamine release in rat synaptosomes; format: subcellular, Brain; procedure, shortened: as §1
[11] = target: T3, Sodium-dependent serotonin transporter; assay: Inhibition of SERT-mediated serotonin uptake in rat synaptosomes; format: subcellular, Brain; procedure, shortened: as §1
[12] = target: Sodium-dependent dopamine transporter (Homo sapiens, UniProt Q01959); assay: Inhibition of DAT (unknown origin)-mediated dopamine reuptake
Sodium-dependent dopamine transporter (Homo sapiens, UniProt Q01959), sequence (Q01959 whole entry): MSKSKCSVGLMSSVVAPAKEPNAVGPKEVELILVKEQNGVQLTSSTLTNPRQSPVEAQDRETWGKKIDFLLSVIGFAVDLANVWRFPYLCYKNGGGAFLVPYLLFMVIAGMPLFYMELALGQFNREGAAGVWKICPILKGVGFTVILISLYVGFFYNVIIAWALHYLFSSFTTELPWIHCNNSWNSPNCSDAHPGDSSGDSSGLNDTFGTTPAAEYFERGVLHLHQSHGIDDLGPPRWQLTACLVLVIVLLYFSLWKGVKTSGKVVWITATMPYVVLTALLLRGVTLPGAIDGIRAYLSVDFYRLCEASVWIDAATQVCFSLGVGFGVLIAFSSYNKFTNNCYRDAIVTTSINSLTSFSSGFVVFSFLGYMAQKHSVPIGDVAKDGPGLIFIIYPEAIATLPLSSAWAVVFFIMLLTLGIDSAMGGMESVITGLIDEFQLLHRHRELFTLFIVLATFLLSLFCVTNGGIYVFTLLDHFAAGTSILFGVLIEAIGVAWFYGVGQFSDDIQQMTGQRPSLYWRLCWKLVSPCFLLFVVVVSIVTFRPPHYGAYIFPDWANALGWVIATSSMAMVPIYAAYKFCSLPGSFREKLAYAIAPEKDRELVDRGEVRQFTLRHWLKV

[13] = target: Sodium-dependent serotonin transporter (Homo sapiens, UniProt P31645); assay: Induction of SERT (unknown origin)-mediated serotonin release
Sodium-dependent serotonin transporter (Homo sapiens, UniProt P31645), sequence (P31645 whole entry): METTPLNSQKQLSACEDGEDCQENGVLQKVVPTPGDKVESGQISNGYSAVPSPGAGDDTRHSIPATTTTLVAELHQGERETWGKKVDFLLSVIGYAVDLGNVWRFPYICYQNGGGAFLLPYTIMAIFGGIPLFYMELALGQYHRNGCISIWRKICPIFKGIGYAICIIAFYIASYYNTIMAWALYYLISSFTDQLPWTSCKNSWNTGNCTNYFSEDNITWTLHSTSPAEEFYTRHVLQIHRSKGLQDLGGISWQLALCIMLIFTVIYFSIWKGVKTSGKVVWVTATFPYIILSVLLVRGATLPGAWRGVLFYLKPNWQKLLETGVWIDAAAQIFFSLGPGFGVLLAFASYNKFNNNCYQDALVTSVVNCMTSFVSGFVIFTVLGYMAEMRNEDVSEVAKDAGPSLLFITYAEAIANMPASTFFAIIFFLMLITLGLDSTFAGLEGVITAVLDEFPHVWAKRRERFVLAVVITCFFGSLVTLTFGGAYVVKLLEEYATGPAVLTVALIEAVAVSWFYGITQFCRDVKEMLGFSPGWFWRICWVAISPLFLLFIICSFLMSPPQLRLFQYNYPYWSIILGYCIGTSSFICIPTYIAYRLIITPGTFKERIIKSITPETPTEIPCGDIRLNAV

T1 sequence (P23977 whole entry): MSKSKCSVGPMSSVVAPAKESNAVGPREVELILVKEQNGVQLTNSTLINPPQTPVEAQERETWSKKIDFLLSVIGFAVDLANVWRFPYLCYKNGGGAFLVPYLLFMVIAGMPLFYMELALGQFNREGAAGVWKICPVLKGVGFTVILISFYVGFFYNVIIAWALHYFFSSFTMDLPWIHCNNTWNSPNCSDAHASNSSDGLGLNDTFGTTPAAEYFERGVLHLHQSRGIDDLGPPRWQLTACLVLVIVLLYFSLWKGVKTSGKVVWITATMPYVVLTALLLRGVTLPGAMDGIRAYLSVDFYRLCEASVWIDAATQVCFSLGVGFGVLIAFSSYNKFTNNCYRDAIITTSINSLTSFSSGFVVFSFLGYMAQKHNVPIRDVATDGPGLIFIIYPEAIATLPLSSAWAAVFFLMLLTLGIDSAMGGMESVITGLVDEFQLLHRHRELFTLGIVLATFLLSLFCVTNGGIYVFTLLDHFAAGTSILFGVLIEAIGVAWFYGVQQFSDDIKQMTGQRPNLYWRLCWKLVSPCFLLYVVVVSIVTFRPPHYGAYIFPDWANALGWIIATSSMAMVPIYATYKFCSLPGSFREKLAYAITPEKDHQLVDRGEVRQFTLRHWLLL

Compound | IC50 [1] | Activity [2] | Activity [3] | Activity [4] | Activity [5] | inhibition [6] | EC50 [7] | Activity [8] | Activity [9] | EC50 [10] | IC50 [11] | Ki [12] | EC50 [13]
Cc1ccc(C(=O)C(C)NC2CC2)cc1 (stereo not drawn) | 1100 nM | inactive | inactive | inactive | inactive | Active | 667 nM | inactive | Active | – | – | – | –
C[C@H](NC1CC1)C(=O)c1cccc(Cl)c1 | 294 nM | inactive | inactive | inactive | inactive | Active | 562 nM | inactive | Active | – | – | – | –
CCC(Cc1ccccc1)NC (stereo not drawn) | – | inactive | inactive | inactive | inactive | Active | 4700 nM | inactive | Active | 225 nM | – | – | –
CC(NC1CC1)C(=O)c1ccc(Cl)cc1 (stereo not drawn) | 2010 nM | inactive | inactive | inactive | inactive | Active | 1630 nM | inactive | Active | – | – | – | –
Cc1ccc(C(=O)C(C)NC2CC2)cc1Cl (stereo not drawn) | 592 nM | inactive | inactive | inactive | inactive | Active | 181 nM | inactive | Active | – | – | – | –
CNC(C)C(=O)c1cccc(Cl)c1 (stereo not drawn) | – | inactive | inactive | inactive | inactive | Active | 410 nM | inactive | Active | 46.8 nM | – | – | –
CCCC(N)Cc1ccccc1 (stereo not drawn) | 2600 nM | inactive | inactive | inactive | inactive | Active | – | inactive | Active | – | > 10 µM | – | –
Cc1cccc(C(=O)C(C)NC2CC2)c1 (stereo not drawn) | 1100 nM | inactive | inactive | inactive | inactive | Active | 1070 nM | inactive | Active | – | – | – | –
CC(N)Cc1cccc(Cl)c1 (stereo not drawn) | – | inactive | inactive | inactive | inactive | Active | – | inactive | Active | – | – | – | –
C[C@@H](NC1CC1)C(=O)c1cccc(Cl)c1 | 369 nM | inactive | inactive | inactive | inactive | Active | 733 nM | inactive | Active | – | – | – | –
CCNC(C)C(=O)c1ccccc1 (stereo not drawn) | – | – | – | – | – | – | – | – | – | – | – | 1010 nM | 2120 nM
CCCNC(C)C(=O)c1cccc(Cl)c1 (stereo not drawn) | 793 nM | inactive | inactive | inactive | inactive | Active | – | inactive | Active | – | > 10 µM | – | –
COc1cccc(C(=O)C(C)NC2CC2)c1 (stereo not drawn) | 2370 nM | inactive | inactive | inactive | inactive | Active | 1010 nM | inactive | Active | – | – | – | –
CCC(NC)C(=O)c1ccccc1 (stereo not drawn) | – | inactive | inactive | inactive | inactive | Active | – | inactive | Active | 411 nM | > 10 µM | – | –
CC(NC1CC1)C(=O)c1cccc(Cl)c1 (stereo not drawn) | 533 nM | inactive | inactive | inactive | inactive | Active | 1330 nM | inactive | Active | – | – | – | –
CC(NC1CC1)C(=O)c1cccc(Br)c1 (stereo not drawn) | 386 nM | inactive | inactive | inactive | inactive | Active | 621 nM | inactive | Active | – | – | – | –
CC(NC1CC1)C(=O)c1ccc(Cl)c(Cl)c1 (stereo not drawn) | 425 nM | inactive | inactive | inactive | inactive | Active | 356 nM | inactive | Active | – | – | – | –
CCNC(C)C(=O)c1cccc(Cl)c1 (stereo not drawn) | 5920 nM | inactive | inactive | inactive | inactive | Active | – | inactive | Active | – | > 10 µM | – | –
